Experimental data gathered from unrelated publications.
Each line is one published result; the experiments were not run side by side. Converted amounts (≈) assume the structure as drawn.

| Compound | target or system | assay | system | conditions | quantity | result |
| --- | --- | --- | --- | --- | --- | --- |
| CO[C@]12C[C@@H](COC(=O)c3cncc(Br)c3)CN(C)[C@@H]1Cc1cn(C)c3cccc2c13 | CNE-2 | cell growth or viability, MTT |  | 48 h | IC50 | 12900 nM |
| CC(C)=CCC/C(C)=C/CO | Cryptococcus neoformans | microbial killing, broth dilution |  | clinical isolate | MFC | 800 µg/mL (≈ 5190 µM) |
| Cc1nn(-c2ccccc2)c2c1C(c1c[nH]c3ccccc13)N(C(=O)c1ccncc1)N2 (centres unmarked) | Cryptococcus neoformans | microbial growth |  | clinical isolate | MIC | 4 µg/mL (≈ 9.51 µM) |
| C=CC(=O)N1CCN(c2nc(=O)n(-c3c(C)ccnc3C(C)C)c3nc(-c4c(O)cccc4F)c(F)cc23)[C@@H](C)C1 | ASPC1 | cell growth or viability, ATP luminescence |  |  | IC50 | > 10000 nM |
| Clc1ccccc1C(c1ccccc1)(c1ccccc1)n1ccnc1 | Cryptococcus neoformans | microbial growth |  | clinical isolate | MIC | 4 µg/mL (≈ 11.6 µM) |
| Nc1ccc(/C=C/C(=O)N2CCc3c(oc4c(-c5ccc(F)cc5)cc(-c5ccc(C(=O)N6C[C@@H]7[C@H](C6)C7(F)F)nn5)cc34)C2)cn1 | ASPC1 | cell growth or viability, CCK-8 |  | 72 h | IC50 | 260 nM |
| Cc1nn(-c2ccccc2)c2c1C(c1ccc(Cl)cc1)N(C(=O)c1ccncc1)N2 (centres unmarked) | Cryptococcus neoformans | microbial growth |  | clinical isolate | MIC | 32 µg/mL (≈ 76.9 µM) |
| O=C1C(Br)=C(Br)C(=O)c2ccccc21 | Nakaseomyces glabratus | microbial growth, broth dilution | ATCC2001 | 24 h | MIC | 6.25 µg/mL (≈ 19.8 µM) |
| C=CC(=O)NC1CCN(c2ncc3ncnc(Nc4ccc(Oc5ccc6c(c5)ncn6C)c(C)c4)c3n2)CC1 | SNU-182 | cell growth or viability |  |  | EC50 | 0.191 nM |
| C=CCc1ccc(O)c(OC)c1 | Cryptococcus neoformans | microbial killing, broth dilution |  | clinical isolate | MFC | 400 µg/mL (≈ 2440 µM) |
| C=C(F)C(=O)N1CCN(c2nc(OC[C@@H]3CCCN3C)nc3c2CCN(c2cccc4cccc(Cl)c24)C3)C[C@@H]1CC#N | NCI-H358 | cell growth or viability, ATP luminescence |  | 3D culture | IC50 | 3.85 nM |
| COc1ccc2c(C(=O)c3c(F)c(F)c(F)c(F)c3F)c(-c3ccc(OC)c(O)c3)[nH]c2c1 |  | tubulin polymerisation, inhibitor, absorbance |  |  | IC50 | > 20000 nM |
| COC1=CC(=O)c2ccccc2C1=O | Nakaseomyces glabratus | microbial growth, broth dilution | ATCC2001 | 24 h | MIC | 25 µg/mL (≈ 133 µM) |
| Cc1nn(-c2ccccc2)c2c1C(c1ccc([N+](=O)[O-])cc1)N(C(=O)c1ccncc1)N2 (centres unmarked) | Cryptococcus neoformans | microbial growth |  | clinical isolate | MIC | 64 µg/mL (≈ 150 µM) |
